From ChEMBL document CHEMBL3992509, “Discovery of a Highly Potent, Selective, and Metabolically Stable Inhibitor of Receptor-Interacting Protein 1 (RIP1) for the Treatment of Systemic Inflammatory Response Syndrome” (J Med Chem, 2017)
pIC50: −log10 of the molar value. The source made the active and inactive calls. The calls are words filed in the database; no cut-off is given here.

Assays:
Cytochrome P450 3A4 = Cytochrome P450 3A4 (Homo sapiens, UniProt P08684); assay: Inhibition of CYP3A4 (unknown origin); assay type: ADME
Mus musculus [1] = assay: Protection against TNFalpha-induced multiorgan damage in C57BL/6J mouse assessed as blood urea nitrogen level at 0.3 to 3 mg/kg, ip pretreated for 17 mins followed by TNFalpha injection and subsequent compound treatment once in every 12 hrs measured 24 hrs post TNFalpha injection; assay type: functional, organism-based
Summary of the method: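 C57BL/6 mice given 4 μg mTNFα (~0.18 mg/kg) IV. Compound 0.3, 1, 3 mg/kg IP 17 min before and then every 12 h; vehicle controls. Blood taken 12 h and 24 h after TNFα. Assays: IL-6 and IL-1β; serum LDH, CK, AST, creatinine, BUN, amylase.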

Cytochrome P450 2C9 = Cytochrome P450 2C9 (Homo sapiens, UniProt P11712); assay: Inhibition of CYP2C9 (unknown origin); assay type: ADME
Cytochrome P450 2D6 = Cytochrome P450 2D6 (Homo sapiens, UniProt P10635); assay: Inhibition of CYP2D6 (unknown origin); assay type: ADME
Cytochrome P450 2C19 = Cytochrome P450 2C19 (Homo sapiens, UniProt P33261); assay: Inhibition of CYP2C19 (unknown origin); assay type: ADME
Mus musculus [2] = assay: Protection against TNFalpha-induced mortality in ip dosed C57BL/6J mouse assessed as increase in survival rate pretreated for 17 mins followed by TNFalpha injection and subsequent compound treatment once in every 12 hrs measured every 30 mins up to 60 hrs post TNFalpha injection during compound dosing; assay type: functional, organism-based
Summary of the method: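 C57BL/6 mice, 6-8 weeks, ~20 g, randomized (n = 6~10). Given 5.5 μg mTNFα (~0.25 mg/kg) IV in endotoxin-free PBS, 0.2 mL. Compound IP 17 min before TNFα: either once at 6 mg/kg or […], 1, 3 mg/kg then every 12 h; vehicle controls. Survival checked every 30 min to 60 h.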

Mus musculus [3] = assay: (§1) Protection against TNFalpha-induced spleen damage in C57BL/6J mouse assessed as reduction in macrophages infiltration at 0.3 to 3 mg/kg, ip pretreated for 17 mins followed by TNFalpha injection and subsequent compound treatment once in every 12 hrs measured 24 hrs post TNFalpha injection by hematoxylin and eosin staining based assay; assay type: functional, organism-based
Summary of the method: (§2)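 Mice given mTNFα IV; compound 0.3, 1, 3 mg/kg IP 17 min before and every 12 h. Killed 24 h post-TNFα. Organs fixed 24 h in 10% neutral buffered formalin, paraffin-embedded, 5-μm sections, H&E stained; ×200, at least three mice each.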

Mus musculus [4] = assay: as §1, with “immune cell” for “macrophages”; assay type: functional, organism-based; summary of the method: as §2

Sequence of Cytochrome P450 2D6 (P10635 whole entry): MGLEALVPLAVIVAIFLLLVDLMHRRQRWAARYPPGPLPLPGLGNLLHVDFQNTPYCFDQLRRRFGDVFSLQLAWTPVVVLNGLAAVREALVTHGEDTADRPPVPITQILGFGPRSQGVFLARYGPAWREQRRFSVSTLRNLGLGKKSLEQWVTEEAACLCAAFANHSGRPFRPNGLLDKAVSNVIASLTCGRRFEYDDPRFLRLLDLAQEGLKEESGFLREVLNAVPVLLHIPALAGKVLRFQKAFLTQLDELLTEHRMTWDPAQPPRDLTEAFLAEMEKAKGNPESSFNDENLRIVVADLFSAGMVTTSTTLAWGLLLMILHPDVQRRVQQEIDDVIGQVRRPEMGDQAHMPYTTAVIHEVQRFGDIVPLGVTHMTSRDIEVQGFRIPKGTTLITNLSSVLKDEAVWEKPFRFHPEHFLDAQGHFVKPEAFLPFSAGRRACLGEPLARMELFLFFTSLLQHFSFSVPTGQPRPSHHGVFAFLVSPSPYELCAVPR
Sequence of Cytochrome P450 2C19 (P33261 whole entry): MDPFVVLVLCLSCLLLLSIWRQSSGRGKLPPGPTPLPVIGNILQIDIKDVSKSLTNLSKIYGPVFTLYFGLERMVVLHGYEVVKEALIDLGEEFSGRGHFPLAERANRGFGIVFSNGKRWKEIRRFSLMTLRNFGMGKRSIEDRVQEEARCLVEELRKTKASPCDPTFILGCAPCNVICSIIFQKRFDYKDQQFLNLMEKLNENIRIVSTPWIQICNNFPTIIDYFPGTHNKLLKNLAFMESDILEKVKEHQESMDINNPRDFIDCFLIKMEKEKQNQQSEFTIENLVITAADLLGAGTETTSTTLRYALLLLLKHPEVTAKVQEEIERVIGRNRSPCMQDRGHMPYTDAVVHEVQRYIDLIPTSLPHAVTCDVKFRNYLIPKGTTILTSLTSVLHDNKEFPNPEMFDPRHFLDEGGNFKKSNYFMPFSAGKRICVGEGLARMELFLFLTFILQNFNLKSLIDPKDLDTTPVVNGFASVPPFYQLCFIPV
Sequence of Cytochrome P450 3A4 (P08684 whole entry): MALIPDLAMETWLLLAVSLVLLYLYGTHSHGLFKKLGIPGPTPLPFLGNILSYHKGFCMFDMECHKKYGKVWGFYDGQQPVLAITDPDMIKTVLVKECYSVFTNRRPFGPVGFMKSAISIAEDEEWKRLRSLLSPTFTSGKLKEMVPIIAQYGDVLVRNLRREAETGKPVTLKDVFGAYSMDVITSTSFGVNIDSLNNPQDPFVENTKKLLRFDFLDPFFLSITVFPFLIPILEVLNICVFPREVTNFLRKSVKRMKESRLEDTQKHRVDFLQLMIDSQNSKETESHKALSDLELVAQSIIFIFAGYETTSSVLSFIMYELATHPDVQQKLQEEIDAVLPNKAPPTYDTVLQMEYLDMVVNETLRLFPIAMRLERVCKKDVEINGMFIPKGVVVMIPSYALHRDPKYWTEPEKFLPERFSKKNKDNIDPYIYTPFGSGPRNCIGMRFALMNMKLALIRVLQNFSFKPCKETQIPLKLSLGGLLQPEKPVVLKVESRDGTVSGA
Sequence of Cytochrome P450 2C9 (P11712 whole entry): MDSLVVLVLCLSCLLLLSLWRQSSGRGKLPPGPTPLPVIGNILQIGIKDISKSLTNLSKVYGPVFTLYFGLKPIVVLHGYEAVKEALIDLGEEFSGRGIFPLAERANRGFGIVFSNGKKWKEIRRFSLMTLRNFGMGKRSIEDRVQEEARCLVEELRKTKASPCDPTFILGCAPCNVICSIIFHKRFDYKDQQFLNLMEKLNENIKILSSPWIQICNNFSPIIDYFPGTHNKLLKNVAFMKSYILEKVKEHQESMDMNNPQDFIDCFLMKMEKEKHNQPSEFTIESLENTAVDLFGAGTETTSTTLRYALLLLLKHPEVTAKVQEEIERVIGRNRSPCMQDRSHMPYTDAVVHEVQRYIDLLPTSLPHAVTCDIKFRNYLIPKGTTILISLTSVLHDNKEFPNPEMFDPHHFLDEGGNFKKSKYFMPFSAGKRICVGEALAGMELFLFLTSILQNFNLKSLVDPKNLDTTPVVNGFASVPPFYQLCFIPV

CCC(C)(C)C(=O)N(O)Cc1ccccc1
pIC50 (Cytochrome P450 3A4): < 5.46
Activity (Mus musculus [1]): Active
pIC50 (Cytochrome P450 2C9): < 4.30
pIC50 (Cytochrome P450 2D6): < 4.30
pIC50 (Cytochrome P450 2C19): < 4.30
Activity (Mus musculus [2]): Dose-dependent effect
Activity (Mus musculus [3]): Active
Activity (Mus musculus [4]): Active
